Laboratory results from ChEMBL document CHEMBL3612009, “Synthesis and structure-activity relationship study of a new series of antiparasitic aryloxyl thiosemicarbazones inhibiting Trypanosoma cruzi cruzain” (Eur J Med Chem, 2015).

Key:
[1] = system: Trypanosoma cruzi; assay: Antiparasitic activity against trypomastigotes of Trypanosoma cruzi Y assessed as reduction of parasite count after 24 hrs; assay type: functional
[2] = system: Trypanosoma cruzi; assay: Antiparasitic activity against epimastigotes of Trypanosoma cruzi Dm28c assessed as reduction of parasite count after 5 days; assay type: functional; conditions: 120 h
[3] = Selectivity index, ratio of CC50 for mouse L929 cells to IC50 for amastigote and trypomastigote forms of Trypanosoma cruzi Tulahuen; assay type: functional
Method in brief: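 SI = CC50 in uninfected L-929 fibroblasts (alamarBlue, 96 h) divided by IC50 against intracellular amastigote/trypomastigote forms (beta-galactosidase assay, 7 days).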

[4] = Cytotoxicity against BALB/c mouse splenocytes assessed as maximum non-toxic concentration by measuring [3H]-thymidine incorporation after 24 hrs by liquid scintillation counting; assay type: cell-based, Splenocyte
Method in brief: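 BALB/c splenocytes, 5 x 10^6 cells/well, given compounds at 1.23, 3.7, 33.33 and 100 µg/mL, 1% DMSO final, triplicate; 24 h at 37 °C, 5% CO2. Then 1.0 µCi [3H]-thymidine added; cells harvested and counted by liquid scintillation. Highest non-cytotoxic concentration taken from % incorporation.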

[5] = system: Trypanosoma cruzi; assay: Antitrypanosomal activity against amastigote and trypomastigote forms of Trypanosoma cruzi Tulahuen expressing beta-galactosidase gene infected in mouse L-929 cells assessed as inhibition of parasite growth after 7 days by colorimetric betagalactosidase assay; assay type: functional, organism-based; conditions: L929, 168 h
[6] = system: Trypanosoma cruzi; assay: Antitrypanosomal activity against amastigote and trypomastigote forms of Trypanosoma cruzi Tulahuen expressing beta-galactosidase gene infected in mouse L-929 cells assessed as inhibition of parasite growth at 100 uM after 7 days by colorimetric betagalactosidase assay; assay type: functional; conditions: L929, 168 h
[7] = biological target: Cruzipain (Trypanosoma cruzi) (UniProt P25779); assay: Inhibition of Trypanosoma cruzi catalytic activity of cruzain using Z-FR-AMC as substrate at 50 uM after 10 mins by fluorescence assay
[8] = Cytotoxicity against mouse L929 cells assessed as cell viability after 96 hrs by alamarBlue assay; assay type: cell-based
Method in brief: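 Uninfected L-929 cells at the same cell number and timing as the beta-galactosidase assay; increasing concentrations starting at the T. cruzi IC50, quadruplicate. After 96 h, alamarBlue added; absorbance at 570 and 600 nm read 6 h later. Viability as % reduction versus untreated; CC50 by linear interpolation.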

[9] = biological target: Cruzipain (Trypanosoma cruzi, UniProt P25779); assay: Inhibition of Trypanosoma cruzi catalytic activity of cruzain using Z-FR-AMC as substrate after 10 mins by fluorescence assay
[10] = system: Trypanosoma cruzi; assay: Antiparasitic activity against trypomastigotes of Trypanosoma cruzi Y assessed as induction of parasite death at 5 uM after 24 hrs using propidium iodide staining after 24 hrs by flow cytometry analysis; assay type: functional
Method in brief: (§1)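 Y strain trypomastigotes (4x10^5) in RPMI-1640 with 10% FBS, exposed to test agent for 24 h at 37 °C, 5% CO2; then stained with propidium iodide and analysed by flow cytometry, at least 10,000 events. Read-out is % PI-positive cells versus untreated parasites; Triton X-100 as positive control. Two independent experiments, each concentration in duplicate.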

[11] = system: Trypanosoma cruzi; assay: Antiparasitic activity against trypomastigotes of Trypanosoma cruzi Y assessed as induction of parasite death at 0.5 uM after 24 hrs using propidium iodide staining after 24 hrs by flow cytometry analysis; assay type: functional; method in brief: as §1

Sequence of Cruzipain (P25779 whole entry): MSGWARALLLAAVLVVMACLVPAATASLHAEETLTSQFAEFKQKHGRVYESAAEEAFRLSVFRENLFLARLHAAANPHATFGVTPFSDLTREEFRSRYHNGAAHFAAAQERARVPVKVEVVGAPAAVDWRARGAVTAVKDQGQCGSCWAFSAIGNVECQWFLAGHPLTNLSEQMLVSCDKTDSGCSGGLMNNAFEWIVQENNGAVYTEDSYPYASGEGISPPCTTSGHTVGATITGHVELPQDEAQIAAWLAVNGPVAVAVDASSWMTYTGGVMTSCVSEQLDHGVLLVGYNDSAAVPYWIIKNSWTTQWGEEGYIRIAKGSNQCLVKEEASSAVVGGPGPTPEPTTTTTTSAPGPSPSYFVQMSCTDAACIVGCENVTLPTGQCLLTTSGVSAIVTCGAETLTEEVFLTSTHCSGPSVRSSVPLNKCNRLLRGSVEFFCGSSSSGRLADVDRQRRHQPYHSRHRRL
Sequence of Cruzipain (Trypanosoma cruzi) (P25779 123-467 limits assumed): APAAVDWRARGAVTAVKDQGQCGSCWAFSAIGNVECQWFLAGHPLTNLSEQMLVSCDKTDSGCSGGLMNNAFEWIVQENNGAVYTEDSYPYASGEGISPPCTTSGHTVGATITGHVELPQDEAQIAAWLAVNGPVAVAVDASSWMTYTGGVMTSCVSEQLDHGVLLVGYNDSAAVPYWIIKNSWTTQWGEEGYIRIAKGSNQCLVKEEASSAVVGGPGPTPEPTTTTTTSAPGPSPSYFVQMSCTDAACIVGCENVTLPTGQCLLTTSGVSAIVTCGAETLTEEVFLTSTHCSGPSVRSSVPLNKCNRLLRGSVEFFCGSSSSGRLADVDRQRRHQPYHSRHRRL

Row | SMILES | IC50 [2] [µM] | IC50 [5] [µM] | inhibition [7] [%] | IC50 [9] [µM] | CC50 [1] [µM] | Ratio CC50/IC50 [3] | MNTC at 24 h [4] [nM] | inhibition at 100 µM [6] [%] | CC50 at 96 h [8] [µM] | Activity [10] [%] | Activity [11] [%]
1 | CC1CS(=O)(=O)CCN1/N=C/c1ccc([N+](=O)[O-])o1 (stereo not given) [NIFURTIMOX] | – | – | – | – | 2.7 | – | – | – | – | – | –
2 | NC(=S)N/N=C(\COc1ccc(I)cc1)c1ccc(Br)cc1 | 2.9 | 8.6 | 63.3 | – | 2.1 | 2.4 | 2100 | > 70 | < 20.4 | – | –
3 | NC(=S)N/N=C(\COc1cccc2ccccc12)c1ccc(Br)cc1 | 3 | 48.3 | – | – | 3.4 | <2 | 2400 | > 70 | < 96.5 | – | –
4 | NC(=S)N/N=C(\COc1ccc(Cl)c(Cl)c1)c1ccc(Br)cc1 | 1.8 | 8.3 | 99.1 | 0.008 | 3 | 2.8 | < 2300 | > 70 | 23.1 | 44.9 | 2.3
5 | Cc1ccc(/C(COc2ccc(Br)cc2)=N\NC(N)=S)cc1 | 3.7 | 7.9 | 70.9 | – | 3.1 | 1.7 | 13200 | > 70 | 13.2 | – | –
6 | COc1ccc(/C(COc2ccc(Br)cc2)=N\NC(=S)Nc2ccccc2)cc1 | 10.2 | – | 42.8 | – | – | – | – | > 70 | – | – | –
7 | CCc1ccc(OC/C(=N\NC(N)=S)c2ccc(Br)cc2)cc1 | 2.1 | 6.4 | 75.1 | – | 1.8 | <4 | 2600 | > 70 | < 25.5 | – | –
8 | COc1ccc(/C(COc2ccc(Br)cc2)=N\NC(N)=S)cc1 | 3.1 | 11.9 | 38.7 | – | 5 | <2.1 | 2500 | > 70 | < 25.4 | – | –
9 | NC(=S)N/N=C(/COc1ccc(Br)cc1)c1ccc(Br)cc1 | 11.9 | < 8.1 | 11.8 | – | 3.9 | >2.8 | 22600 | > 70 | 22.6 | – | –
10 | NC(=S)N/N=C(\COc1ccc2ccccc2c1)c1ccc(Br)cc1 | 5.3 | 13.5 | 72.1 | – | 5 | >14.3 | 2400 | > 70 | > 193 | – | –
11 | CNC(=S)N/N=C(/COc1ccc(Br)cc1)c1ccc(F)cc1 | 15.7 | – | 30 | – | 7.4 | – | – | > 70 | – | – | –
12 | CC(C)(C)c1ccc(OC/C(=N\NC(N)=S)c2ccc(Br)cc2)cc1 | 5.2 | 15.2 | 85.3 | – | 2.2 | 1.6 | 2400 | > 70 | 23.8 | – | –
13 | CNC(=S)N/N=C(/COc1ccc(Br)cc1)c1ccc(OC)cc1 | 4.5 | – | 29.8 | – | 3.6 | – | – | > 70 | – | – | –
14 | CC(=O)Nc1ccc(OC/C(=N\NC(N)=S)c2ccc(Br)cc2)cc1 | 15.6 | 43.2 | 80.7 | – | 3.5 | 2.2 | 2400 | > 70 | 94.9 | – | –
15 | NC(=S)N/N=C(/COc1ccc(Br)cc1)c1ccc(Cl)cc1 | 3.6 | 14.8 | 67.5 | – | 5.3 | 1.7 | 12500 | > 70 | 25.1 | – | –
16 | NC(=S)N/N=C(/COc1ccc(Br)cc1)c1cccc2ccccc12 | 7.5 | 4.8 | 73.6 | – | 14.7 | 2.5 | 2400 | > 70 | 12.1 | – | –
17 | NC(=S)N/N=C(\COc1cccc(Cl)c1Cl)c1ccc(Br)cc1 | 4.4 | 10.8 | 81.8 | – | 5.7 | 2.8 | 23100 | > 70 | 23.1 | – | –
18 | COc1ccc(OC/C(=N\NC(N)=S)c2ccc(Br)cc2)cc1 | 1.8 | 8.9 | 75.8 | – | 3.7 | 11.4 | < 2500 | > 70 | 102 | – | –
19 | Fc1ccc(/C(COc2ccc(Br)cc2)=N\NC(=S)Nc2ccccc2)cc1 | – | – | 35 | – | 15.6 | – | – | > 70 | – | – | –

The next lines start with results.

Row | IC50 [2] [µM] | IC50 [5] [µM] | inhibition [7] [%] | IC50 [9] [µM] | SMILES | CC50 [1] [µM] | Ratio CC50/IC50 [3] | MNTC at 24 h [4] [nM] | inhibition at 100 µM [6] [%] | CC50 at 96 h [8] [µM] | Activity [10] [%] | Activity [11] [%]
20 | 4.1 | 76.6 | 63.7 | – | NC(=S)N/N=C(\COc1ccc(-c2ccccc2)cc1)c1ccc(Br)cc1 | 12.3 | 1.2 | 22700 | > 70 | 90.8 | – | –
21 | 3.9 | 3.3 | 88.9 | 0.6 | NC(=S)N/N=C(/COc1ccc(Br)cc1)c1ccc(-c2ccccc2)cc1 | 2.1 | 6.9 | 2300 | > 70 | 22.7 | – | –
22 | 2.2 | 25.1 | 51.8 | – | NC(=S)N/N=C(\COc1cccc(Cl)c1)c1ccc(Br)cc1 | 1.6 | <2 | 2500 | > 70 | < 50.2 | – | –
23 | 3.7 | 9.9 | 62.8 | – | COc1cccc(OC/C(=N\NC(N)=S)c2ccc(Br)cc2)c1 | 1.2 | 5.1 | 2500 | > 70 | 50.7 | – | –
24 | 3.9 | 149 | 81.3 | – | NC(=S)N/N=C(\COc1cccc(Br)c1)c1ccc(Br)cc1 | 6.2 | >1.2 | 2700 | > 70 | > 180 | – | –
25 | 14.5 | 10.2 | 67.6 | – | NC(=S)N/N=C(/COc1ccc(Br)cc1)c1ccccc1 | 2.4 | <2.7 | 68600 | > 70 | < 27.5 | – | –
26 | 3.5 | 13.5 | 58.9 | – | NC(=S)N/N=C(\COc1ccccc1Cl)c1ccc(Br)cc1 | 6 | 1.9 | < 2500 | > 70 | 25.1 | – | –
27 | 3 | 5.4 | 61.8 | – | NC(=S)N/N=C(\COc1ccccc1)c1ccc(Br)cc1 | 6.6 | 10.2 | 137000 | > 70 | 54.9 | – | –
28 | 3.8 | 10.7 | 53.1 | – | NC(=S)N/N=C(/COc1ccc(Br)cc1)c1ccc(F)cc1 | 3.6 | <2.5 | 2600 | > 70 | < 26.2 | – | –
29 | 4.4 | > 182 | 65.4 | – | NC(=S)N/N=C(\COc1cccc(-c2ccccc2)c1)c1ccc(Br)cc1 | 28.3 | – | 2300 | > 70 | – | – | –
30 | 1.8 | 15.7 | 84 | 0.4 | NC(=S)N/N=C(\COc1ccc(F)cc1)c1ccc(Br)cc1 | 3.1 | 3.3 | 2600 | > 70 | 52.3 | – | –
31 | 4.6 | 11.2 | 73.6 | – | NC(=S)N/N=C(\COc1ccc(Cl)cc1)c1ccc(Br)cc1 | 5.7 | <2.2 | < 2500 | > 70 | < 25.1 | – | –
